From ChEMBL document CHEMBL1139419, “Quantitative structure-activity relationship studies on nitrofuranyl anti-tubercular agents” (2008)
In brackets after ≈: the same amount, converted by molar mass.

Tested on: Mycobacterium tuberculosis
Assay: Antitubercular activity against Mycobacterium tuberculosis H37Rv assessed as drug level causing 90% growth inhibition after 7 days by microbroth dilution method
Format: functional
Details: for MIC: Mycobacterium tuberculosis, H37Rv, 168 h
How it was run: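 Two-fold serial dilutions in 7H9 broth with 10% albumin-dextrose complex and 0.05% (v/v) Tween80, in round-bottom microtiter plates, with final concentrations starting at 200 μg/mL. Equal volume of H37Rv broth inoculum added. Incubated aerobically at 37°C for 7 days and read visually. MIC taken as the lowest concentration inhibiting 90% of growth relative to the no-drug control.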

SMILES	-logMIC	MIC
O=C(NCc1ccc(N2CCN(Cc3ccccc3)CC2)cc1)c1ccc([N+](=O)[O-])o1	2.4296	1.56 µg/mL (≈ 3.71 µM)
O=C(NCc1ccc(N2CCS(=O)(=O)CC2)cc1)c1ccc([N+](=O)[O-])o1	0.8801	50 µg/mL (≈ 132 µM)
O=C(NCc1ccc(N2CCCN(Cc3ccccc3)CC2)cc1)c1ccc([N+](=O)[O-])o1	3.0309	0.4 µg/mL (≈ 0.921 µM)
CC(C)(C)OC(=O)N1CCN(c2ccc(CNC(=O)c3ccc([N+](=O)[O-])o3)cn2)CC1	5.7318	0.0008 µg/mL (≈ 0.00185 µM)
CCOC(=O)N1CCN(c2ccc(CNC(=O)c3ccc([N+](=O)[O-])o3)cc2)CC1	4.8123	0.0062 µg/mL (≈ 0.0154 µM)
O=C(NCc1ccco1)c1ccc([N+](=O)[O-])o1	1.5774	6.25 µg/mL (≈ 26.5 µM)
CN1CCN(c2ccc3c(c2)CCN(C(=O)c2ccc([N+](=O)[O-])o2)C3)CC1	3.8697	0.05 µg/mL (≈ 0.135 µM)
O=C(NCc1ccc(C(F)(F)F)cc1)c1ccc([N+](=O)[O-])o1	3.7983	0.05 µg/mL (≈ 0.159 µM)
O=C(c1ccc([N+](=O)[O-])o1)N1CCC(Oc2ccc(OC(F)(F)F)cc2)CC1	5.6993	0.0008 µg/mL (≈ 0.002 µM)
NC1CCN(c2ccc(CNC(=O)c3ccc([N+](=O)[O-])o3)cc2)C1 (configuration not stated)	2.6172	0.8 µg/mL (≈ 2.42 µM)
COC(=O)NC(=O)c1ccc([N+](=O)[O-])o1	2.7286	0.4 µg/mL (≈ 1.87 µM)
